The source of these data is ChEMBL document CHEMBL4373638, “Anthranilic amide and imidazobenzothiadiazole compounds disrupt Mycobacterium tuberculosis membrane potential” (Medchemcomm, 2019).

Data set [1] has as its system Mycobacterium tuberculosis. Put plainly: Disruption of membrane potential loss in Mycobacterium tuberculosis H37Rv at MBC concentration at pH 4.5 after 15 mins measured at pH 5.6 by DiOC2 probe based fluorescence assay. In kind it is functional, organism-based. The gist of the method: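 Mid-log Mtb grown in 7H9-OADC-Tw, concentrated to OD590 ~1.0 in 7H9-Tw adjusted to assay pH (6.8 or 5.6), loaded with 15 μM DiOC2 for 20 min at RT, washed, then exposed to 2-fold serial dilutions for 15 min at RT; red (488/650 nm) to green (488/530 nm) fluorescence ratio; CCCP positive, DMSO vehicle controls; representative of two runs.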

Data set [2] has as its system HepG2. In words: Disruption of mitochondrial membrane potential in human HepG2 cells up to 200 uM after 30 mins by DiOC2 probe based fluorescence assay. In kind it is ADME, cell-based. To be noted: hepg2, 0.5 h.
Data set [3] concerns Mycobacterium tuberculosis. In words: Antitubercular activity against non-replicating Mycobacterium tuberculosis H37Rv assessed as microbial killing at 115 to 230 uM at pH 5.5. In kind it is functional, organism-based. The note with it: TDE = time-dependent effect. The gist of the method:
(§1)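 Non-replicating kill kinetics: late-log H37Rv (OD590 0.6–1.0) resuspended in phosphate citrate buffer with 0.05% tyloxapol, inoculated at ~10⁶ CFU mL⁻¹, compound added (2% DMSO final), incubated standing at 37 °C; aliquots plated for CFU every 7 days, plates counted after 4 weeks at 37 °C.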

The subject of data set [4] is HepG2. Put plainly: Disruption of mitochondrial membrane potential in human HepG2 cells at less than IC50 concentration after 30 mins by DiOC2 probe based fluorescence assay. In kind it is ADME, cell-based. To be noted: hepg2, 0.5 h.
Data set [5] concerns Mycobacterium tuberculosis. Put plainly: Antitubercular activity against non-replicating Mycobacterium tuberculosis H37Rv assessed as log reduction in CFU at 10 to 100 uM at pH 4.5 to 6.8 after 7 days. In kind it is functional.
Data set [6] deals with Mycobacterium tuberculosis. In words: Disruption of membrane potential loss in Mycobacterium tuberculosis H37Rv at < MBC concentration at pH 4.5 after 15 mins measured at pH 6.8 by DiOC2 probe based fluorescence assay. In kind it is functional, organism-based.
The test system of data set [7] is Mycobacterium tuberculosis. Put plainly: Antitubercular activity against Mycobacterium tuberculosis H37Rv infected in mouse RAW264.7 cells. In kind it is functional, organism-based.
The next data set relates to RAW264.7. In words: Cytotoxicity against mouse RAW264.7 cells. In kind it is cell-based.
The test system of data set [8] is Mycobacterium tuberculosis. In words: Antitubercular activity against non-replicating Mycobacterium tuberculosis H37Rv assessed as microbial killing at 130 to 260 uM at pH 5.5. In kind it is functional, organism-based. To be noted: TDE = time-dependent effect. The gist of the method:
as §1

In data set [9] the test system is Mycobacterium tuberculosis. Put plainly: Antitubercular activity against non-replicating Mycobacterium tuberculosis H37Rv assessed as microbial killing at 125 to 250 uM at pH 5.5. In kind it is functional, organism-based. To be noted: TDE = time-dependent effect. The gist of the method: as §1
For data set [10], the system named is Mycobacterium tuberculosis. In words: Antitubercular activity against non-replicating Mycobacterium tuberculosis H37Rv assessed as microbial killing at 145 to 290 uM at pH 5.5. In kind it is functional, organism-based. The note with it: TDE = time-dependent effect. The gist of the method: as §1

Calls of active or inactive are those of the source. The calls are words filed in the database; no cut-off is given here.

`CCNc1ccccc1C(=O)Nc1ccc(Cl)cc1Cl`: the outcome in [1] was Active. In addition, the Activity result in the data set on HepG2 [2] is “Non-Toxic”.
For `O=C(Nc1ccc(Cl)cc1)c1ccccc1NS(=O)(=O)c1ccc(Br)cc1`, the Activity entry in [3] is “Tde”.
For `O=C(Nc1ccccc1)c1ccccc1NS(=O)(=O)c1ccc(Br)cc1`, in data set [1], the result was Active. Also, in the data set with HepG2 [4], the Activity entry is listed as “Toxic”.
Take `Cc1nnc(Sc2ccc3nsnc3c2[N+](=O)[O-])s1`: the Activity entry with HepG2 [4] is recorded as “Toxic”.
Regarding `O=[N+]([O-])c1cc2nc(C(F)(F)F)[nH]c2c2nsnc12`, the Activity in [5] is reported as more than 4 log10CFU.
On to `CCCCNC(=O)c1ccccc1NS(=O)(=O)c1ccc(Br)cc1`, for which the result in [6] and in [1] was Active. Also, the Activity result in the data set on HepG2 [4] was “Toxic”.
Regarding `CCN(C)c1ccccc1C(=O)Nc1ccc(Cl)cc1Cl`, in data set [7], the result was Active. Also, the Activity entry with RAW264.7 is given as “Toxic”.
As to `O=C(Nc1ccccn1)c1ccccc1NS(=O)(=O)c1ccc(Br)cc1`, the Activity entry in [8] was “Tde”.
For the compound `CN(C(=O)c1ccccc1NS(=O)(=O)c1ccc(Br)cc1)c1ccc(Cl)cc1Cl`, the result in [6] and in [1] was Active. The Activity entry in the data set on HepG2 [4] is “Toxic”.
For the compound `NC(=O)c1ccccc1NS(=O)(=O)c1ccc(Br)cc1`, the result in data set [1] was inactive. For the same compound, the Activity entry with HepG2 [2] is “Non-Toxic”.
In the case of `Cc1ccc(S(=O)(=O)Nc2ccccc2C(=O)Nc2ccc(Cl)cc2Cl)cc1`, the Activity entry in data set [9] is “Tde”.
In the case of `CS(=O)(=O)Nc1ccccc1C(=O)Nc1ccc(Cl)cc1Cl`, the Activity result in data set [10] is “Tde”.
Regarding `O=[N+]([O-])c1c(Sc2ccccn2)ccc2nsnc12`, the Activity result in the data set on HepG2 [4] is “Toxic”.
`O=C(Nc1ccc(Cl)cc1Cl)c1ccccc1NS(=O)(=O)c1ccc(Br)cc1`: the outcome in data set [6] and in data set [1] was Active.
